Usually IC50 stands for the point on the concentration scale where inhibition reaches its midpoint. Usually IC90 stands for the concentration needed for an effect of 90%.

The test system of one experiment is Human betaherpesvirus 5. Nature of the experiment: Inhibition of human cytomegalovirus (HCMV) in plaque reduction assay. In kind it is functional, organism-based. In short, it runs like this: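 HCMV Towne strain (plaque-purified P0) plaque reduction in HFF monolayers in MEM(E) with 10% FBS. Inoculum held about 50 PFU, with compound dissolved in the overlay medium. IC50 came from linear regression of percent inhibition against log concentration, with ganciclovir or acyclovir positive controls in every set; two to five experiments.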
On the technique in general: Plaque reduction counts the foci of infection that form in a cell layer.

The nature of experiment [1]: Cytotoxic activity against HFF cells. It is filed as cell-based. The following applies: Homo sapiens. The method, boiled down: (§1)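 Cytotoxicity was scored visually in uninfected HFF or BSC-1 monolayers within the plaque-reduction assays. Drug-induced cytopathology was read at 35- and 60-fold magnification on a 0 to 4+ scale on the day plaques were stained and counted.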

Experiment [2] deals with L1210. Put plainly: In vitro inhibition of L1210 cell growth. It is filed as functional, Mus musculus. Details: concentration or dose not given beside the values. The method, boiled down:
(§2)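 Murine L1210 leukemia cells in static suspension culture in Fischer's medium with compound for 4 days. Growth rate is the ratio of control to treated population doubling time; where the rate changed, the final rate was used. IC50 is the concentration giving 50% of control growth rate; single-concentration value at 100 μM.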

A further experiment concerns Neoplastic cell line. Nature of the experiment: Cytotoxic activity against KB cells. It is filed as cell-based. The following applies: Homo sapiens. In short, it runs like this: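 KB cells (human oral epidermoid carcinoma) grown in MEM(H) with 5% FBS. Compound effect on incorporation of radiolabelled precursors into DNA, RNA and protein was measured. IC50s came from linear regression of percent inhibition against log concentration, and the three IC50s were averaged.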

For experiment [3], the system named is L1210. Put plainly: In vitro inhibition of L1210 cell growth to half of the control rate. In kind it is functional, cell-based. To be noted: Mus musculus. In short, it runs like this:
as §2

In experiment [4] the test system is Human alphaherpesvirus 1. Put plainly: Inhibition of herpes simplex virus (HSV-1) in plaque reduction assay. In kind it is functional, organism-based. In short, it runs like this:
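HSV-1 S-148 strain plaque reduction in BSC-1 monkey kidney monolayers, with about 100 PFU inoculum and compound dissolved in the overlay medium. IC50 came from linear regression of percent inhibition against log concentration, with a positive control in each set.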

Experiment [5] is described as follows: Cytotoxic activity against BSC cells. The following applies: Cercopithecidae. It is filed as cell-based. The method, boiled down: as §1
For experiment [6], the system named is Human alphaherpesvirus 1. Put plainly: Inhibition of herpes simplex virus (HSV-1) in yield reduction assay. It is filed as functional, organism-based.

Where “and” joins values, the source holds several entries; their conditions need not be identical. Equal values may be shown once.

For `OCC(CO)OCn1ccc2cncnc21`, the half-inhibitory concentration (IC50) (in the experiment with Human betaherpesvirus 5 (Human betaherpesvirus 5); in experiment [1]) was more than 100 µM throughout. The Activity in the experiment on L1210 [2] is recorded as 100%.

Take `Nc1ncnc2c1c(Br)cn2[C@@H]1O[C@H](CO)[C@@H](O)[C@H]1O`: the IC50 in the experiment on Human betaherpesvirus 5 was 3.4 µM; with Neoplastic cell line, 2.3 µM; with L1210 [3] it was 4 µM. In the experiment with L1210 [2], this compound came in with an Activity of 9%.

As to `OCC(CO)OCn1cc(Cl)c2c(NO)ncnc21`, the IC50 with Human betaherpesvirus 5 is 56 µM and 24 µM and 50 µM; in experiment [1] it was more than 100 µM; in the experiment on L1210 [3] it was 75 µM. The compound further registered an Activity in the experiment on L1210 [2] of 41%.

As for `Cc1cn(COC(CO)CO)c2ncnc(N)c12`, the IC50 (with Human alphaherpesvirus 1 [4]; in the experiment with Human betaherpesvirus 5 (Human betaherpesvirus 5); in experiment [1]; in the experiment with L1210 [3]) was more than 100 µM each time. Moreover, the Activity in the experiment on L1210 [2] was 73%.

On to `Nc1nc2c(ncn2COCCO)c(=O)[nH]1` [ACYCLOVIR], for which the IC50 in experiment [5] was more than 100 µM; in the experiment on Human alphaherpesvirus 1 [4] it was 4 µM; with Human betaherpesvirus 5, 63 µM; in the experiment on Neoplastic cell line, more than 100 µM. Also, in the experiment on Human alphaherpesvirus 1 [6], the 90% effect level (IC90) was put at 7 µM.

For `OCC(CO)OCn1ccc2c(NO)ncnc21`, the IC50 (in the experiment on Human betaherpesvirus 5 (Human betaherpesvirus 5); in experiment [1]) was more than 100 µM throughout. In the experiment on L1210 [2], the Activity was 100%.

For the compound `OCC(CO)OCn1cc(I)c2c(NO)ncnc21`, the IC50 with Human alphaherpesvirus 1 [4] was 30 µM; in the experiment with Human betaherpesvirus 5, 18 µM and 3.2 µM; in experiment [1], more than 100 µM; in the experiment with L1210 [3], 39 µM. The Activity with L1210 [2] came out at 11%.

As for `Nc1ncnc2c1c(Cl)cn2COC(CO)CO`, the IC50 in experiment [5] was more than 100 µM; in the experiment with Human alphaherpesvirus 1 [4], 16 µM; in the experiment with Human betaherpesvirus 5 it was 8 µM; in the experiment with Human betaherpesvirus 5 (Human betaherpesvirus 5), 9.8 µM; in experiment [1], more than 100 µM; in the experiment on Neoplastic cell line, more than 100 µM. The compound further yielded an IC50 with L1210 [3] of 2.3 µM. Besides, it took 22 µM to reach the 90% level in the experiment on Human alphaherpesvirus 1 [6] (IC90). For the same compound, the Activity in the experiment with L1210 [2] was 6%.

Values taken from ChEMBL document CHEMBL1124846, “Synthesis, antiproliferative, and antiviral activity of certain 4-substituted and 4,5-disubstituted 7-[(1,3-dihydroxy-2-propoxy)methyl]pyrrolo[2,3-d]pyrimidines” (J Med Chem, 1990).
